Reference: ChEMBL document CHEMBL5360619
The source made the active and inactive calls. No cut-off for these calls is given here.

Assays:
[1] = tested on: Mycobacterium tuberculosis; assay: Reversal of isoniazid resistance in Mycobacterium tuberculosis Erdman harboring frameshift mutation in KatG at amino acid 6 assessed as reduction in surviving bacteria by measuring reduction in colony forming units at 1 uM incubated for 13 days; type: functional, organism-based; conditions: time 13.0 day
[2] = tested on: Mycobacterium tuberculosis; assay: Antimycobacterial activity against Mycobacterium tuberculosis Erdman harboring frameshift mutation in KatG at amino acid 6 assessed as reduction in colony forming units at 1 uM incubated for 13 days; type: functional, organism-based; conditions: time 13.0 day
Procedure, shortened: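 katG frameshift mutant grown to log phase in Sauton's medium, diluted to 5 × 10^7 CFU/mL, given 1 μM compound (imidazole salt in DMSO); IMD/DMSO vehicle controls. Incubated rolling at 37 °C. After 13 days, serial dilutions plated on 7H11 agar with ADC for CFU. Two experiments, each in duplicate; one-way ANOVA with Tukey's correction.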

[3] = tested on: Mycobacterium tuberculosis; assay: Antimycobacterial activity against Mycobacterium tuberculosis Erdman harboring frameshift mutation in KatG at amino acid 6 assessed as reduction in colony forming units at […] incubated for 13 days (reference value: 9.07 x 10^9 CFU/mL); type: functional; conditions: dose 2.5 µg/ml; time 13 day

O=C(O)C1CSc2c(C3CC3)c(-c3cc(-c4ccc5ccccc5c4)no3)cc(=O)n21.c1c[nH]cn1 (racemic)
Activity [1]: Active | Activity [2]: inactive

O=C(O)C1CSc2c(C3CC3)c(Cc3cccc4ccccc34)cc(=O)n21.c1c[nH]cn1 (racemic)
Activity [1]: inactive | Activity [2]: inactive

NNC(=O)c1ccncc1 [ISONIAZID]
Activity [3]: 8.09 10^8CFU/ml
